These results are taken from article PMC7080202 (Medicinal Chemistry Research, 2013).

Entries after “also recorded” stand apart in the source; their conditions may differ. Read-outs that look alike come from different tables or passages of the source.

The subject of data set [1] is Cytomegalovirus Davis strain. Put plainly: microbe, parasite or virus in culture. Particulars: Human betaherpesvirus 5, HEL, read-out: EC50 Cytomegalovirus Davis strain. Type of data set: cell-based.
In data set [2] the test system is Herpes simplex virus-1 (KOS). In words: microbe, parasite or virus in culture. The data set is classed as cell-based, herpes simplex virus type 1. The following applies: Human alphaherpesvirus 1, HEL, read-out: EC50 Herpes simplex virus-1 (KOS).
Data set [3] deals with Herpes simplex virus-2 (G). Put plainly: microbe, parasite or virus in culture. Type of data set: cell-based, herpes simplex virus type 2. The following applies: Human alphaherpesvirus 2, HEL, read-out: EC50 Herpes simplex virus-2 (G).
The test system of another data set is Vaccinia virus. In words: microbe, parasite or virus in culture. Particulars: Orthopoxvirus vaccinia, HEL, read-out: EC50 Vaccinia virus. The data set is classed as cell-based.
Data set [4] concerns Vesicular stomatitis virus. Put plainly: microbe, parasite or virus in culture. Particulars: Vesicular stomatitis virus, HEL, read-out: EC50 Vesicular stomatitis virus. The data set is classed as cell-based.
Data set [5] concerns Herpes simplex virus-1TK-KOS ACV^r. Put plainly: microbe, parasite or virus in culture. The data set is classed as cell-based, herpes simplex virus type 1. The following applies: Human alphaherpesvirus 1, HEL, read-out: EC50 Herpes simplex virus-1TK-KOS ACV^r.
The test system of a further data set is Feline herpes virus. Put plainly: Antiviral CPE assay, feline herpes virus in CRFK cells. Type of data set: cell-based. Particulars: CRFK, read-out: EC50 Feline herpes virus.
Data set [6] relates to Coxsackie virus B4. In words: microbe, parasite or virus in culture. Type of data set: cell-based. Particulars: Enterovirus B, B4, HeLa, read-out: Antiviral activity EC50 Coxsackie virus B4.
For a further data set, the system named is Para-influenza-3 virus. Put plainly: organism not typed. Type of data set: cell-based, parainfluenza-3 virus. The following applies: Vero, read-out: Antiviral activity EC50 Para-influenza-3 virus.
The next data set has as its system Reovirus-1. In words: organism not typed. Type of data set: cell-based. The following applies: Vero, read-out: Antiviral activity EC50 Reovirus-1.
The next data set relates to Sindbis virus. In words: microbe, parasite or virus in culture. The data set is classed as cell-based. The following applies: Sindbis virus, Vero, read-out: Antiviral activity EC50 Sindbis virus.
For data set [7], the system named is Coxsackie virus B4. Put plainly: microbe, parasite or virus in culture. The data set is classed as cell-based. Particulars: Enterovirus B, B4, Vero, read-out: Antiviral activity EC50 Coxsackie virus B4.
A further data set concerns Punta Toro virus. Put plainly: microbe, parasite or virus in culture. The data set is classed as cell-based. The following applies: Punta Toro virus, Vero, read-out: Antiviral activity EC50 Punta Toro virus.
For the next data set, the system named is Influenza B. In words: Anti-influenza virus activity, influenza B in MDCK cells. Type of data set: cell-based, influenza B virus B/Hong Kong/5/72. The following applies: Influenza B virus, MDCK.
Data set [8] relates to Human embryonic lung cell cultures. Put plainly: Cytotoxicity. Type of data set: cell-based. In short, it runs like this:
(§1)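 Cell cultures incubated with varying concentrations of test compound, then examined by microscopy. MCC is the lowest concentration that causes a microscopically detectable alteration of normal cell morphology. HEL, Vero and HeLa lines were monitored regularly for mycoplasma and found free of it.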

In data set [9] the test system is Crandell-Rees feline kidney cells. In words: Cytotoxicity. The data set is classed as cell-based.
Another data set relates to HeLa cell cultures. In words: Cytotoxicity. The data set is classed as cell-based. In short, it runs like this:
as §1

The next data set relates to Vero cell cultures. In words: Cytotoxicity. The data set is classed as cell-based. In short, it runs like this:
as §1

The subject of data set [10] is mouse-skin papillomas induced by DMBA and TPA. In words: Two-stage mouse-skin carcinogenesis test. The data set is classed as in vivo. In short, it runs like this: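 Specific pathogen-free female ICR mice, 6 weeks old, about 30 g, 15 per group, kept at 24 ± 2 °C. Shaved backs were initiated with DMBA (100 μg, 390 nmol) in 0.1 ml acetone. One week later, TPA (1 μg, 1.7 nmol) in acetone was applied twice weekly. Test compound (85 nmol) in 0.1 ml acetone was applied topically 1 h before each TPA. Papillomas were scored weekly for 20 weeks as % mice bearing papillomas and mean papillomas per mouse.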

The subject of the next data set is MDCK cells. The following applies: microscopically detectable alteration of normal cell morphology.
A short description of another data set: in vitro. The following applies: dog.
A further data set concerns Influenza A H1N1 subtype. Put plainly: Anti-influenza virus activity, influenza A H1N1 in MDCK cells. The data set is classed as cell-based, influenza A virus A/Puerto Rico/8/34 (H1N1). Particulars: H1N1, H3N2 and influenza B; below the non-toxic concentration of 100 µM.
[11] abbreviates: read-out: Antiviral EC50 Influenza B MTS.
The mark [12] stands for this setting: read-out: Antiviral EC50 Influenza B Visual CPE score.

The EC50 is the concentration needed to bring the measured effect to its halfway point. With `Cc1ccc2c(c1)/C(=N/NC(=O)N/N=C1\C(=O)Nc3ccc(C)cc31)C(=O)N2` [6c, 1,3-Bis({[(3Z)-5-methyl-2-oxo-2,3-dihydro-1H-indol-3-ylidene]amino})urea], the concentration for a half-maximal effect (EC50) (in [1]; in data set [2]; in data set [3]; in the data set with Vaccinia virus; in data set [4]; in [5]) was > 100 µM throughout. The half-maximal effective concentration (EC50) is 55.1 µM with Feline herpes virus; > 100 µM in the data set with Coxsackie virus B4 [6]; > 20 µM in the data set with Para-influenza-3 virus; > 20 µM with Reovirus-1; > 20 µM with Sindbis virus; > 20 µM in the data set on Coxsackie virus B4 [7]. Also, the EC50 in the data set with Punta Toro virus, with Influenza B (setting [11]) and with Influenza B (setting [12]) was > 20 µM each time. Also, the Minimum cytotoxic concentration in [8] is >100 µM; in data set [9] it was >100 µM; in the data set on HeLa cell cultures, >100 µM; in the data set with Vero cell cultures, 100 µM. Besides, the “chemoprevention / anti-tumor promoting activity (in words)” value in data set [10] (85 nmol topical) is on record as “highest chemoprevention activity; also recorded: stronger chemoprevention activity”. Moreover, the “percentage of papilloma-bearing mice” value in data set [10] (85 nmol topical before each TPA, during weeks 10–15) was 40–70%; in data set [10] (85 nmol topical, week 18), 90%; in [10] (85 nmol topical, week 20) it was 100%. In data set [10] (85 nmol topical, week 20), the papillomas/mouse was 5.1 papillomas/mouse. The “Cytotoxicity Minimum cytotoxic concentration” value in the data set on MDCK cells is given as ≥20. Besides, the CC50 in “in vitro” is 46 µM.
In the case of `O=C(N/N=C1\C(=O)Nc2ccc([N+](=O)[O-])cc21)N/N=C1\C(=O)Nc2ccc([N+](=O)[O-])cc21` [6d, 1,3-Bis({[(3Z)-5-nitro-2-oxo-2,3-dihydro-1H-indol-3-ylidene]amino})urea], the concentration for a half-maximal effect (EC50) (in data set [1]; in data set [2]; in data set [3]; in the data set with Vaccinia virus; in data set [4]; in data set [5]) was > 100 µM in each case. In addition, the half-maximal effective concentration (EC50) with Feline herpes virus, in the data set with Coxsackie virus B4 [6], with Para-influenza-3 virus, in the data set with Reovirus-1, in the data set with Sindbis virus and in the data set on Coxsackie virus B4 [7] was > 100 µM in each case. Further, the EC50 is > 100 µM in the data set on Punta Toro virus, 38 ± 1.3 µM in the data set with Influenza B (setting [11]) and 47 ± 2.5 µM with Influenza B (setting [12]). In addition, the “anti-influenza activity (in words)” value in the data set on Influenza A H1N1 subtype was “some activity”. Besides, the Minimum cytotoxic concentration in data set [8] is ≥100 µM; in data set [9] it was >100 µM; in the data set on HeLa cell cultures, >100 µM; with Vero cell cultures it was >100 µM. Further, the “Cytotoxicity Minimum cytotoxic concentration” value with MDCK cells was >100. Also, in the data set “in vitro”, the CC50 is > 100 µM.
Regarding `O=C1Nc2ccccc2/C1=N/NC(=S)N/N=C1\C(=O)Nc2ccccc21` [6e, 1,3-Bis({[(3Z)-2-oxo-2,3-dihydro-1H-indol-3-ylidene]amino})thiourea], the EC50 was > 20 µM in [1]; > 100 µM in data set [2]; > 100 µM in data set [3]; > 100 µM in the data set on Vaccinia virus; > 100 µM in data set [4]; > 100 µM in data set [5]. The EC50 in the data set on Feline herpes virus is > 100 µM; in the data set with Coxsackie virus B4 [6] it was > 100 µM; in the data set on Influenza B (setting [11]), 48 ± 31 µM; with Influenza B (setting [12]), 39 ± 5.5 µM. The “anti-influenza activity (in words)” value with Influenza A H1N1 subtype was “some activity”. Moreover, the Minimum cytotoxic concentration in data set [8] is 100 µM; in data set [9] it was >100 µM; in the data set on HeLa cell cultures it was >100 µM; with Vero cell cultures, 100 µM. Besides, the “Cytotoxicity Minimum cytotoxic concentration” value in the data set on MDCK cells is given as >100. Further, in the data set “in vitro”, the CC50 was > 100 µM.
